This is an account of results in ChEMBL document CHEMBL1122082, “Alkaline phosphatase inhibition by a series of pyrido[2,1-b]quinazolines: A possible relationship with cromolyn-like antiallergy activity” (J Med Chem, 1982).

For test [1], the species on record is Rattus norvegicus. The test is described as follows: Dose required for 50% inhibition of rat passive cutaneous anaphylaxis model. It counts as functional. In outline: (§1)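 Antiserum dilutions were injected intradermally on the back. 48 h later rats got an i.v. challenge of 1 mg ovalbumin with 0.25% Evans blue in 1 mL saline, with compound dissolved in it, using slight-excess NaHCO3 if needed.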

The subject of test [2] is Rattus norvegicus. In words: Percent inhibition of rat passive cutaneous anaphylaxis model after intravenous administration of the 0.5 mg/kg. It counts as functional. A digest of the protocol: as §1
Test [3] relates to Rattus norvegicus. The test is described as follows: Percent inhibition of rat passive cutaneous anaphylaxis model after intravenous administration of the 0.5 mg/kg; IA is Inactive. Further details: dose 0.5 mg/kg. It counts as functional, organism-based. As to conditions: at 0.5 mg/kg. A digest of the protocol: as §1

The source made the active and inactive calls. The rule behind the calls is not given here.

One may read the ED50 as the midpoint of the dose-response relation. The low end stands for greater potency, the high end for weaker potency. Molecule `Cc1ccc2nc3ccc(C(=O)O)cn3c(=O)c2c1` showed an ED50 in the test listed under Rattus norvegicus [1] of 0.05 mg/kg.
For the molecule `O=C(O)c1ccc2nc3ccccc3c(=O)n2c1`, the ED50 in the test filed under Rattus norvegicus [1] was 0.5 mg/kg.
Broadly, the inhibition in vivo is the drop in the measured response relative to a control, in per cent. A higher inhibition in vivo goes with a strong effect. On to `COc1cc2nc3ccc(-c4nn[nH]n4)cn3c(=O)c2cc1OC`, for which, in the test on Rattus norvegicus [2], the inhibition in vivo at 0.5 mg/kg stood at 100%.
In the test filed under Rattus norvegicus [1], `COc1ccc2c(=O)n3cc(-c4nn[nH]n4)ccc3nc2c1` came in with an ED50 of 0.5 mg/kg.
For `O=c1c2cc3ccccc3cc2nc2ccc(-c3nn[nH]n3)cn12`, testing at 0.5 mg/kg in the test on Rattus norvegicus [2] gave an inhibition in vivo of 100%.
In the test listed under Rattus norvegicus [1], `COc1ccc2nc3ccc(-c4nn[nH]n4)cn3c(=O)c2c1` displayed an ED50 of 0.03 mg/kg.
Molecule `COc1cc2nc3ccc(C(=O)O)cn3c(=O)c2cc1OC` came in with an ED50 in the test listed under Rattus norvegicus [1] of 0.05 mg/kg.
With `O=c1c2ccccc2nc2ccc(-c3nn[nH]n3)cn12`, the inhibition in vivo at 0.5 mg/kg with Rattus norvegicus [2] is 68%.
`O=C(O)c1cccn2c(=O)c3cc4ccccc4cc3nc12`: the inhibition result in the test on Rattus norvegicus [3] is “inactive”.
In the test listed under Rattus norvegicus [1], `O=C(O)c1ccc2nc3ccc(O)cc3c(=O)n2c1` had an ED50 of 0.05 mg/kg.
The molecule `O=C(O)c1ccn2c(=O)c3ccccc3nc2c1` gave an inhibition in vivo at 0.5 mg/kg with Rattus norvegicus [2] of 26%.
On the same count and under the same terms, as for `Cc1ccc2nc3ccc(-c4nn[nH]n4)cn3c(=O)c2c1`, the figure is 100%.
`O=C(O)c1ccc2nccc(=O)n2c1`: the inhibition entry with Rattus norvegicus [3] is “inactive”.
As for `O=C(O)c1cccn2c(=O)c3ccccc3nc12`, the inhibition entry in the test on Rattus norvegicus [3] is “inactive”.
For the molecule `O=C(O)C1=CN2CC3=C(CCCC3)N=C2C=C1`, the inhibition result with Rattus norvegicus [3] is “inactive”.
In turn, `O=C(O)c1ccc2nc3cc4ccccc4cc3c(=O)n2c1` had an ED50 in the test listed under Rattus norvegicus [1] of 0.1 mg/kg.
Still for that read-out and setting: as for `COc1ccc2nc3ccc(C(=O)O)cn3c(=O)c2c1`, the figure is 0.05 mg/kg.
